The source of these data is the array DNA melting data of Ke et al. (doi:10.1101/2024.01.08.574731).

A short description of series [1]: melting temperature; fluorescence melt of hairpins on a sequencing array, two-state fit, raised by 9.35 °C to match UV melts. To be noted: sodium 0.088 M. The essentials:
(§1)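 Melting temperature and folding enthalpy were obtained by bootstrapped two-state fitting. Fits used Cy3 fluorescence of library hairpins with annealed Cy3 and quencher oligos on a sequenced MiSeq flow cell, imaged in 50 mM Na-HEPES pH 8.0, 25 mM NaCl in 2.5 °C steps up to 60 °C and normalised to pre-quench Cy3 and control constructs. Four replicates were combined by inverse-variance weighting, and fitted temperatures were raised by 9.35 °C to match UV melts.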

Series [2] is described as follows: folding enthalpy; higher = less favourable; fluorescence melt of hairpins on a sequencing array, two-state fit. Conditions: sodium 0.088 M. The essentials: as §1

As for GTCTGTTCGAAAGAAGAC (((..(((....)))))), the Tm in series [1] was 26.4 °C. Further, in series [2], the folding enthalpy is -23 kcal/mol.
Turning to GAGACTGGAAACAGCCTC (((.(((....))).))), the Tm in series [1] was determined as 43.3 °C. In addition, in series [2], the folding enthalpy is -23.8 kcal/mol.
Consider GCCCAACGAAAGTTTGGC (((.(((....))).))), for which, in series [1], the Tm is 50.2 °C. In series [2], the folding enthalpy is -28.1 kcal/mol.
Take TATTCGAAAGAATA (((((....))))): the Tm in series [1] worked out at 36.7 °C. The folding enthalpy in series [2] was -14.3 kcal/mol.
For the sequence GCGCGCGGAAACGCGCAC (.(((((....))))).), the Tm in series [1] came out at 65.3 °C. The folding enthalpy in series [2] was -7.45 kcal/mol.
GCAAAGGGAAACCTTCGC ((.((((....)))).)): the Tm in series [1] was 39.2 °C. Also, in series [2], the folding enthalpy was -26.8 kcal/mol.
The like results for GCGGAGCGAAAGCTAAGC ((..(((....)))..)) were, in that order, 54 °C and -12.8 kcal/mol.
As for GCCGTAGGAAACTGCGGC ((((.((....)).)))), the Tm in series [1] was found to be 61.6 °C. The folding enthalpy in series [2] was -37.3 kcal/mol.
Turning to GATTAAGGAAACTTAGTC ((.((((....)))).)), the Tm in series [1] amounted to 28 °C. Moreover, the folding enthalpy in series [2] was -12.6 kcal/mol.
On to GTGTGTGGAAACATGCAC (((..((....))..))), for which the Tm in series [1] was found to be 43.3 °C. Further, the folding enthalpy in series [2] is -27.4 kcal/mol.
With GTTATACCGAAAGGTAAC (((..(((....)))))), the Tm in series [1] stood at 32.8 °C. The folding enthalpy in series [2] is -10.4 kcal/mol.
The like results for GAGTCCGGAAACGGGTTC ((..(((....)))..)) were, in that order, 33.6 °C and -16.1 kcal/mol.
In the same order, the values of GGACCTGGAAACGGGTCC (((((.(....).))))) are 58.3 °C and -45 kcal/mol.
GCGATTTATCGC ((((....)))): in series [1], the Tm was 68.7 °C. In series [2], the folding enthalpy is -28.4 kcal/mol.
The like results for GATCAACTAGTTGATC ((((((....)))))) were, in that order, 56.3 °C and -38.6 kcal/mol.
The like results for GGGAGGAAACTCCC (((((....))))) were, in that order, 56 °C and -33.5 kcal/mol.
Regarding GATCAACGCTTTGATC ((((((....)))))), the Tm in series [1] is 46.4 °C. Further, the folding enthalpy in series [2] was -44.1 kcal/mol.
The like results for GGCTTTGGAAACAAAGCC (((((((....))))))) were, in that order, 68.3 °C and -34.1 kcal/mol.
Regarding GCGCTTGGAAACAAGTGC ((.((((....)))).)), the Tm in series [1] worked out at 56.9 °C. Further, in series [2], the folding enthalpy is -50.5 kcal/mol.
With GCTCTTTCGAAAGAAAGC (((..(((....)))))), in series [1], the Tm was found to be 32.5 °C. Also, in series [2], the folding enthalpy is -13.4 kcal/mol.
The like results for GCGCCCGAAAGGGCCGC ((((((....))).))) were, in that order, 68 °C and -11.5 kcal/mol.
The like results for GATCCGAATGCGGATC ((((((....)))))) were, in that order, 54.1 °C and -37.8 kcal/mol.
In the same order, the values of GTCGCCGCGAAAGCGGAC (((..(((....)))))) are 32.8 °C and -6.08 kcal/mol.
For GATCCGGCACCGGATC ((((((....)))))), the Tm in series [1] was found to be 63.8 °C. Moreover, in series [2], the folding enthalpy was -44 kcal/mol.
GATCGGAGCACCGATC ((((((....)))))): the Tm in series [1] came out at 57.4 °C. Moreover, in series [2], the folding enthalpy was -34.3 kcal/mol.
Turning to GATCCACTTGTGGATC ((((((....)))))), the Tm in series [1] was found to be 66.5 °C. Further, the folding enthalpy in series [2] was -37.5 kcal/mol.
As for GTCGACCGAAAGGTAGAC (((.(((....))).))), in series [1], the Tm was 59.8 °C. Besides, in series [2], the folding enthalpy is -36.4 kcal/mol.
Take GGTTCCGAAAGGAAACC ((((((....))).))): in series [1], the Tm is 53.7 °C. Also, in series [2], the folding enthalpy was -25.9 kcal/mol.
The like results for GTTTACGGAAACGTAAGC (.(((((....))))).) were, in that order, 41.5 °C and -22.4 kcal/mol.
In the case of GCATGCGAAAGCATCTGC ((((((....)))..))), in series [1], the Tm is 47 °C. Besides, the folding enthalpy in series [2] was -13.4 kcal/mol.
In the same order, the values of GCCTGGCGAAAGCAAAGC ((.(.((....)).).)) are 31.6 °C and -9.2 kcal/mol.
As to GGCCTACGAAAGTACGCC (((.(((....))).))), the Tm in series [1] turned out to be 47.4 °C. In addition, the folding enthalpy in series [2] was -26.4 kcal/mol.
On to GCTATTGGAAACAATGGC ((.((((....)))).)), for which, in series [1], the Tm amounted to 45.7 °C. For the same sequence, the folding enthalpy in series [2] is -36.1 kcal/mol.
The like results for GCGTGAGGAAACTCGCGC (((.(((....))).))) were, in that order, 64.8 °C and -43 kcal/mol.
With GATCACGGAAACGTGGTC ((.((((....)))).)), the Tm in series [1] was found to be 53.8 °C. Further, the folding enthalpy in series [2] was -38.7 kcal/mol.
Consider GGTTGCGGAAACGCAGCC ((.((((....)))).)), for which the Tm in series [1] stood at 63.5 °C. For the same sequence, the folding enthalpy in series [2] was -39.2 kcal/mol.
For the sequence GCGAAGCGAAAGCTCGC (((.(((....)))))), the Tm in series [1] came out at 67.1 °C. Also, in series [2], the folding enthalpy was -24.3 kcal/mol.
In the same order, the values of GTCAACGAAAGTTCGGAC ((((((....)))..))) are 30.5 °C and -14 kcal/mol.
In the case of GTGATCGAAAGATTTCAC ((((((....)))..))), the Tm in series [1] was found to be 27.6 °C. Besides, in series [2], the folding enthalpy is -14.3 kcal/mol.
In the same order, the values of GTTTACCGAAAGGTAAC (((.(((....)))))) are 44.2 °C and -12.7 kcal/mol.
The like results for GGAATGCCGAAAGGCTCC (((..(((....)))))) were, in that order, 34.5 °C and -10.2 kcal/mol.
The like results for CGCACCCGGAAACGGGCG (((..(((....)))))) were, in that order, 46.1 °C and -12 kcal/mol.
With GATGCTGGAAACAGTGTC ((..(((....)))..)), the Tm in series [1] turned out to be 37.8 °C. Further, the folding enthalpy in series [2] is -26.2 kcal/mol.
Take GGTACCGAAAGGTCGACC ((((((....)))..))): in series [1], the Tm amounted to 36.5 °C. The folding enthalpy in series [2] is -13.6 kcal/mol.
In the same order, the values of GCATTTGAAAAAATGC ((((((....)))))) are 52.8 °C and -30.9 kcal/mol.
As to GTTTCTGGAAACAGAAGC (.(((((....))))).), in series [1], the Tm is 39.5 °C. For the same sequence, the folding enthalpy in series [2] is -26.3 kcal/mol.
As for GATCTCACAGGAGATC ((((((....)))))), the Tm in series [1] was 51.7 °C. For the same sequence, in series [2], the folding enthalpy is -34 kcal/mol.
The like results for GATCCAAAGCTGGATC ((((((....)))))) were, in that order, 47.2 °C and -36.3 kcal/mol.
In the case of CGCACGGAAACGTCTGCG ((((((....)))..))), the Tm in series [1] was determined as 42.6 °C. The folding enthalpy in series [2] was -23.8 kcal/mol.
For GTCGACGAAAGTCCGAC ((((((....))).))), in series [1], the Tm amounted to 51.7 °C. The folding enthalpy in series [2] was -21.3 kcal/mol.
In the case of GATCTTTGACAAGATC ((((((....)))))), the Tm in series [1] was determined as 39.4 °C. Besides, the folding enthalpy in series [2] is -25.1 kcal/mol.
Regarding GAAGGCGAAAGCCGCTTC ((((((....)))..))), the Tm in series [1] worked out at 56.2 °C. Moreover, the folding enthalpy in series [2] is -13.6 kcal/mol.
In the same order, the values of GCCCCGCGAAAGCCCGGC (((..((....))..))) are 38.9 °C and -14.7 kcal/mol.
As for GATCAATTATTGATC ((((((...)))))), in series [1], the Tm is 43.8 °C. Besides, the folding enthalpy in series [2] is -29.3 kcal/mol.
The like results for GCCCTCGAAAGAGCGGC ((((((....))).))) were, in that order, 55.7 °C and -37.3 kcal/mol.
